# Reference: article PMC2947195 (Biochemical Journal, 2010)
# Substitutions are numbered along the chain they refer to.
# Experiments:
# Format in all cases: cell-based
# S313A hRFC = biological target: T1, S313A hRFC (Homo sapiens, UniProt P41440, S313A); assay: [3H]MTX transport kinetics
# T1 sequence (P41440 1-591 S313A): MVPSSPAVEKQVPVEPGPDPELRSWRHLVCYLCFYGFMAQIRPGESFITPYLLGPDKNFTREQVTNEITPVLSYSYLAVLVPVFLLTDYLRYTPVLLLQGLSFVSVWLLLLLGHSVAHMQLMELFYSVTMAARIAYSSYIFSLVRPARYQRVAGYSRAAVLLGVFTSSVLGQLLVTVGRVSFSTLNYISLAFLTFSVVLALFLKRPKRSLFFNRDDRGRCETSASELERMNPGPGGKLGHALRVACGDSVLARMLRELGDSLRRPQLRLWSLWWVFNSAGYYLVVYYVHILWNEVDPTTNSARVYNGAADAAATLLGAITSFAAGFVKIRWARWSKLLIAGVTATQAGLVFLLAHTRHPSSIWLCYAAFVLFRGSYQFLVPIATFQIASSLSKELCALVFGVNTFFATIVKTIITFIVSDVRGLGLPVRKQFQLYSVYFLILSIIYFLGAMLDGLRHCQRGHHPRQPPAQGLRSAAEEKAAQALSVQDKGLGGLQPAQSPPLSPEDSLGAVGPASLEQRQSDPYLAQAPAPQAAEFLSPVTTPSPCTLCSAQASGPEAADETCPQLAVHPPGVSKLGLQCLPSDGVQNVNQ
# Method in brief: (§1)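 Human hRFC-null K500E (K562 subline) cells were electroporated (155 V, 1000 μF) with wt or Ser313-mutant hRFC. Stable clones were selected in soft agar with G418 (1 mg/ml). [3H]MTX uptake was measured over 180 s in HBSS at 37 °C in a shaking water bath and expressed as pmol/mg protein (Lowry). Kt and Vmax came from Lineweaver–Burk plots, with Vmax normalized to densitometric Western blot hRFC levels. Three experiments, means±S.E.M.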
# S313T hRFC [1] = biological target: T2, S313T hRFC (Homo sapiens, UniProt P41440, S313T); assay: [3H]MTX transport kinetics
# T2 sequence (P41440 1-591 S313T): T1 sequence (P41440 1-591 S313A) with A313T
# Method in brief: as §1
# S313T hRFC [2] = biological target: T2, S313T hRFC; assay: [3H]MTX uptake in transiently transfected R5 HeLa cells; conditions: 0.5 μM [3H]MTX, 2 min, 37 °C, normalized to hRFC protein on Western blots
# [3] = biological target: T3, S313C hRFC (Ser^313 replaced with cysteine) (Homo sapiens, UniProt P41440, S313C); assay: [3H]MTX uptake in transiently transfected R5 HeLa cells
# T3 sequence (P41440 1-591 S313C): T1 sequence (P41440 1-591 S313A) with A313C
# Method in brief: (§2)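 Human R5 HeLa cells (transport-defective) were transiently transfected with Lipofectamine Plus, split at 24 h and assayed 24 h later. Uptake of 0.5 μM [3H]MTX ran for 2 min at 37 °C in HSM buffer (20 mM Hepes, 235 mM sucrose, pH 7.14 with MgO). Uptake was stopped with ice-cold PBS and cells solubilized in 0.5 M NaOH. Values in pmol/mg protein were normalized to HA-blot hRFC levels. Three experiments, means±S.E.M.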
# [4] = biological target: T4, S313F hRFC (Ser^313 replaced with phenylalanine) (Homo sapiens, UniProt P41440, S313F); assay: as above
# T4 sequence (P41440 1-591 S313F): T1 sequence (P41440 1-591 S313A) with A313F
# Method in brief: as §2
# [5] = K500E stable transfectant, mean±S.E.M., n=3
# [6] = Vmax normalized to relative hRFC level on Western blots
smiles,measurement,setting,value
"CN(Cc1cnc2nc(N)nc(N)c2n1)c1ccc(C(=O)N[C@@H](CCC(=O)O)C(=O)O)cc1 [MTX, methotrexate]",Vmax (normalized)/Kt,S313A hRFC,0.18
same,Kt,S313A hRFC; [5],2.26 ± 0.44 µM
same,Normalized Vmax,S313A hRFC; [6],0.41±0.03
same,Vmax (normalized)/Kt,S313T hRFC [1],0.43
same,Kt,S313T hRFC [1]; [5],2.11 ± 0.54 µM
same,Normalized Vmax,S313T hRFC [1]; [6],0.91±0.16
same,[3H]MTX transport activity relative to wt hRFC,S313T hRFC [2],~ 8%
same,MTX transport,[3],abolished
same,MTX transport,[4],abolished
